Drawing on ChEMBL document CHEMBL4513216, “Probing the Open Global Health Chemical Diversity Library for Multistage-Active Starting Points for Next-Generation Antimalarials” (ACS Infect Dis, 2020), this text covers cytotoxicity for 97 compounds.

The data set is described as follows: Toxicity liver stage against HepG2, at 10uM. More on the design: test concentration 10 uM, cell line HepG2-A16-CD81EGFP. To be noted: human, HepG2-A16-CD81EGFP cells; read-out: INHIBITION
It counts as cell-based. The procedure, abridged:
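Uninfected HepG2-A16-CD81EGFP cells, 3 × 10^3 per well, 1536-well, plated on prespotted compound at 10 μM final, parasite-free screening media added to match infected plates; puromycin 10 μM positive, DMSO 0.5% negative; run in parallel with 48 h PbLuc assay at 37 °C, 5% CO2; viability by CellTiter-Glo luminescence, normalized to controls.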
For the compound `Cc1cccc(SC2CCN(Cc3nc(CC4CC4)no3)CC2)c1`, the cytotoxicity at 10 µM is -6.51%.

For the compound `CC(=O)N1N=C(COc2ccc(C)cc2)OC1c1ccc(N(C)C)cc1` (configuration not stated), the cytotoxicity at 10 µM was -3.33%.

For the compound `CC(=O)c1cn(CCC(=O)N[C@@H](CC(C)C)C(=O)O)c2ccccc12`, the cytotoxicity at 10 µM was determined as 2.1%.

Take `Cc1ccsc1C1CC(=O)Nc2c1cnn2C(C)C` (configuration not stated): the cytotoxicity at 10 µM was -7.7%.

For `COCCN(Cc1ccoc1)C(=O)c1ccccn1`, the cytotoxicity at 10 µM is 9.24%.

`COCCC1COC2(CCN(C(=O)C3CCC3)CC2)C1` (configuration not stated): the cytotoxicity at 10 µM was found to be 8.25%.

Consider `O=C(c1ccc[nH]1)N1CCCC2(CCCN2Cc2cccnc2)C1` (configuration not stated), for which the cytotoxicity at 10 µM was 3.83%.

`O=C(C1CC1)N1CC[C@H]2[C@@H]1CCC(=O)N2c1ccccc1`: the cytotoxicity at 10 µM was 10.8%.

`CCS(=O)(=O)NCC1OCCc2cn(CCOC)nc21` (configuration not stated): the cytotoxicity at 10 µM turned out to be 9.43%.

In the case of `c1nc2c(c(C3CCOC3)n1)CCN(Cc1ccoc1)CC2` (configuration not stated), the cytotoxicity at 10 µM was determined as 7.01%.

As for `COc1ccc(Br)c(C(=O)NCC2CCN(C(=O)c3ccoc3)CC2)c1`, the cytotoxicity at 10 µM was -21.7%.

For the compound `CCn1cc(-c2cc(C(F)(F)F)nn2CCC#N)cn1`, the cytotoxicity at 10 µM is 3.93%.

For `CCn1cncc1CN1CCc2nc3sccc3c(=O)n2CC1`, the cytotoxicity at 10 µM was -2.55%.

As for `CCc1ncc(CN2C[C@@H]3C[C@@H](O)CN3C[C@@H]2Cc2ccccc2)cn1`, the cytotoxicity at 10 µM is -5.02%.

With `O=C1NC2(CCc3ccccc31)CCN(C(=O)c1cccnc1)C2` (configuration not stated), the cytotoxicity at 10 µM was determined as 5.5%.

On to `CCS(=O)(=O)N1C[C@@H](O)[C@H](N(C)Cc2ccc(F)cc2)C1`, for which the cytotoxicity at 10 µM stood at 4.54%.

In the case of `CC(=O)N1CCC(c2cccc(NC3CCOCC3)n2)CC1`, the cytotoxicity at 10 µM came out at 13.3%.

Consider `COc1ccc(C2CNCCN2C(=O)c2cccc3ncccc23)cc1` (configuration not stated), for which the cytotoxicity at 10 µM is -8.73%.

Turning to `Cc1nc(C2CCCN(C(C)C)C2)sc1Br` (configuration not stated), the cytotoxicity at 10 µM is -4.52%.

Consider `c1ccc(CCN2CCCC2c2ccnc(Nc3ncccn3)n2)cc1` (configuration not stated), for which the cytotoxicity at 10 µM came to 2.14%.

`CNc1cc(C)nc(C2CN(Cc3ccc(C)nc3)CCO2)c1` (configuration not stated): the cytotoxicity at 10 µM is -2.29%.

Regarding `O=C(Nc1ccccc1)N1CCn2c(nnc2C2CCNCC2)C1`, the cytotoxicity at 10 µM was -3.84%.

For the compound `CC(C)NC(=O)N1CCC2(CC1)CN(C(=O)NC(C)C)CCO2`, the cytotoxicity at 10 µM was 11.8%.

For `O=C(NCC(O)CO)Nc1cc(Br)ccc1F` (configuration not stated), the cytotoxicity at 10 µM is 1.69%.

Take `NC(=O)CN(Cc1cccc(Oc2ccccc2)c1)C(=O)C1CC1`: the cytotoxicity at 10 µM is 4.59%.

In the case of `COc1ccc(CNCCc2cccc(C(N)=O)c2)cc1C`, the cytotoxicity at 10 µM is -6.81%.

Turning to `O=C(COc1ccccc1)NS(=O)(=O)Cc1ccccc1`, the cytotoxicity at 10 µM was -12.3%.

As to `COC(=O)c1cc(NCc2cscn2)ccc1C`, the cytotoxicity at 10 µM amounted to 5.17%.

Turning to `Cn1nc2c(cc1=O)CN(CC(=O)NC1CCCCNC1=O)CC2` (configuration not stated), the cytotoxicity at 10 µM stood at 1.9%.

On to `CS(=O)(=O)c1cccc(Cl)c1C(=O)NCCN1C(=O)CCC1=O`, for which the cytotoxicity at 10 µM is -1.19%.

On to `CS(=O)(=O)CCCC(=O)Nc1cc(-c2cccc(F)c2F)n[nH]1`, for which the cytotoxicity at 10 µM came out at 4.77%.

Consider `Cc1noc(C)c1CNC(=O)NCCC(=O)N1CCCc2ccccc21`, for which the cytotoxicity at 10 µM was -0.353%.

Regarding `CC(C)(C)C(=O)N1CCC(COCc2ccccc2)C1` (configuration not stated), the cytotoxicity at 10 µM came to 12.8%.

Take `Cc1csc(N2CCN(C(=O)c3cc(C4CC4)[nH]n3)CC2)n1`: the cytotoxicity at 10 µM came to 3.34%.

Take `NS(=O)(=O)CCCNC(=O)C1(c2cccc(Cl)c2)CC1`: the cytotoxicity at 10 µM was -4.02%.

`CCOc1ccc(S(=O)(=O)NC(=O)c2c(C)noc2C(C)C)cc1`: the cytotoxicity at 10 µM was -3.08%.

With `CN(Cc1nccn1C)S(=O)(=O)c1cccc(C#N)c1`, the cytotoxicity at 10 µM turned out to be 15.1%.

Turning to `O=C(NCCNc1ncccn1)c1scnc1Cl`, the cytotoxicity at 10 µM is -3.11%.

`CC(C#N)(NC(=O)COc1ccccc1Br)C1CC1` (configuration not stated): the cytotoxicity at 10 µM is 7.45%.

For `CC1c2cccn2CCN1S(=O)(=O)N1CCCCCC1` (configuration not stated), the cytotoxicity at 10 µM was -2.3%.

With `CN(CCCc1cc(-c2ccccc2)n[nH]1)C(=O)CCCn1cncn1`, the cytotoxicity at 10 µM was -147%.

For the compound `CC(C)CCNC(=O)CCc1ccnc2ccccc12`, the cytotoxicity at 10 µM was -0.69%.

Turning to `COc1ccc(CNC(C)c2cn[nH]c2C)cc1` (configuration not stated), the cytotoxicity at 10 µM was found to be 6.1%.

With `CC(C)Cn1cnc(S(=O)(=O)NCCc2nnc3ccccn23)c1`, the cytotoxicity at 10 µM came out at 6.48%.

`COc1ccc(CN2CCN(c3ncc(Cl)cn3)CC2)cc1`: the cytotoxicity at 10 µM is -4.86%.

Consider `CCc1ccc(Cn2nccc2NC(=O)C2CCS(=O)(=O)C2)cc1` (configuration not stated), for which the cytotoxicity at 10 µM is -1.32%.

Consider `O=C(NS(=O)(=O)c1cccc(F)c1)c1ccccc1F`, for which the cytotoxicity at 10 µM was 9.39%.

As to `Cn1c(N)nnc1SCC1OCCc2ccccc21` (configuration not stated), the cytotoxicity at 10 µM was found to be 0.355%.

With `CC(=O)c1ccc(CNC(=O)c2cc(C#N)cn2C)nc1C`, the cytotoxicity at 10 µM stood at 5.44%.

For `Cc1cnn(CCNCc2csc(C)n2)c1`, the cytotoxicity at 10 µM was 5.79%.

For `CC(C)c1noc(CCC(=O)NC(C)c2nnc3n2CCCCC3)n1` (configuration not stated), the cytotoxicity at 10 µM was -4.35%.

For the compound `Cc1cc(CNC(=O)NC(C)c2ccncc2)no1` (configuration not stated), the cytotoxicity at 10 µM is -13.5%.

With `Cc1c(C(=O)NC(C)C(C)C)nnn1-c1cccc2c1CCN(C)C2` (configuration not stated), the cytotoxicity at 10 µM is -9.03%.

Consider `CCN1CC(C(=O)NCc2ccc3c(c2)nc(C)n3C)CCC1=O` (configuration not stated), for which the cytotoxicity at 10 µM is -6.9%.

On to `CN(Cc1ccoc1)C(=O)C1(Oc2ccc(Cl)cc2)CCNCC1`, for which the cytotoxicity at 10 µM stood at 5.73%.

Regarding `O=C(NCCOCCO)c1cnc(-c2ccccc2)nc1O`, the cytotoxicity at 10 µM stood at 0.701%.

Consider `O=C(CCCc1cn[nH]c1)N1C[C@H](CO)C[C@H](CN2CCCC2)C1`, for which the cytotoxicity at 10 µM was -10.2%.

Consider `CN1CCN(Cc2c[nH]cn2)CC12CCC(=O)N(CC1CC1)CC2` (configuration not stated), for which the cytotoxicity at 10 µM amounted to 2.98%.

In the case of `Cc1ccc(OCc2occc2C(=O)N2CCCCC(N)C2)cc1` (configuration not stated), the cytotoxicity at 10 µM is -8.84%.

With `OCCC1CN(c2nc(-c3ccncc3)nc3c2CCNCC3)CCO1` (configuration not stated), the cytotoxicity at 10 µM was 5.05%.

On to `CN(C)S(=O)(=O)N1CCCC(c2nccn2Cc2cccnc2)C1` (configuration not stated), for which the cytotoxicity at 10 µM amounted to 4.61%.

Consider `COc1cnc(CN2CCN(CC(C)C)C(=O)C2C)cc1O` (configuration not stated), for which the cytotoxicity at 10 µM is 3.28%.

Regarding `CCn1c(N)nc2cc(C(=O)NCCCc3ccccn3)cnc21`, the cytotoxicity at 10 µM is -7.38%.

For `CC(C)Oc1ccccc1-c1cc(CN)ccc1F`, the cytotoxicity at 10 µM is -2.69%.

As for `CN1CCCC(CCC(=O)N2CCc3onc(C(=O)N(C)C)c3C2)C1` (configuration not stated), the cytotoxicity at 10 µM is -11%.

Take `CNc1ncc(C(=O)N2CC[C@@](O)(C3CCOCC3)[C@H](C)C2)cn1`: the cytotoxicity at 10 µM was 4.56%.

In the case of `CSCc1noc(C2CCC(=O)N(CCCN3CCCC3=O)C2)n1` (configuration not stated), the cytotoxicity at 10 µM is 3.59%.

With `Cc1cc(C)n(CC(C)NC(=O)c2cc(CN3CCC(O)CC3)on2)n1` (configuration not stated), the cytotoxicity at 10 µM was 0.873%.

For `CSc1ccccc1C(=O)N1CCOC(CCN(C)C)C1` (configuration not stated), the cytotoxicity at 10 µM came out at 7.46%.

In the case of `Cc1cc2[nH]c(CN3CCOC(Cc4ccccc4)C3)cc(=O)n2n1` (configuration not stated), the cytotoxicity at 10 µM was -24.1%.

With `Cn1c(CN2CCC(O)CC2)nnc1C1CCCN(C(=O)C2CNC2)C1` (configuration not stated), the cytotoxicity at 10 µM amounted to 3.19%.

For the compound `O=C1CCc2ccccc2N1CCCn1cnnn1`, the cytotoxicity at 10 µM stood at 3.92%.

Regarding `O=C(CCCc1cn[nH]c1)N1C[C@@H](CN2CCCC2)C[C@H](CO)C1`, the cytotoxicity at 10 µM is -8.96%.

For the compound `O=C(CCS(=O)(=O)c1ccccc1)NC1CCOC2(CCOCC2)C1` (configuration not stated), the cytotoxicity at 10 µM was found to be 7.56%.

For the compound `Cc1nc(O)cc(CNC(=O)CC[C@@H]2CCCN3CCCC[C@H]23)n1`, the cytotoxicity at 10 µM was determined as 1.87%.

For the compound `CCN(Cc1noc(CC(C)C)n1)Cc1ccccc1OCC(=O)O`, the cytotoxicity at 10 µM was -49%.

As for `COc1cccc(F)c1-c1c[nH]c(C)n1`, the cytotoxicity at 10 µM is -0.654%.

On to `c1cncc(NCCCNC2CCSC2)c1` (configuration not stated), for which the cytotoxicity at 10 µM was -3.62%.

With `COCc1nc(CNC2CCC3(CCNCC3)CC2)no1`, the cytotoxicity at 10 µM was -3.13%.

As for `CC(C)c1nc(N2CCN3CCCC3C2)c2cnn(C)c2n1` (configuration not stated), the cytotoxicity at 10 µM is -11.9%.

As for `CCn1ncnc1C1CC(=O)NCc2nc3ccccn3c21` (configuration not stated), the cytotoxicity at 10 µM is -12.2%.

Turning to `Cc1ncc(-c2nc3cc(S(=O)(=O)N4CCCC4)ccc3n2C)cn1`, the cytotoxicity at 10 µM is -21%.

On to `Cc1cnc(N2CCCC3(CCCN(C)C3)C2)nc1` (configuration not stated), for which the cytotoxicity at 10 µM is -11.8%.

With `CCC(CC)C(=O)NS(=O)(=O)c1ccc(C#N)cc1C(F)(F)F`, the cytotoxicity at 10 µM was -15.9%.

As for `COCc1nc(C(=O)NS(=O)(=O)c2c(C)c(C)cc(C)c2C)cs1`, the cytotoxicity at 10 µM is -8.01%.

As for `COc1ccc(F)cc1C(C)NC(=O)NCCCn1cncn1` (configuration not stated), the cytotoxicity at 10 µM was -17.8%.

For `Cc1ccc(NC2CCN(C(=O)c3cccc4cccnc34)CC2)nn1`, the cytotoxicity at 10 µM was -8.31%.

Regarding `O=C(COc1ccc(C(F)(F)F)cc1)N1CCOCC1c1ncon1` (configuration not stated), the cytotoxicity at 10 µM is -12.5%.

As to `OCCN1CCN(CC(O)c2ccc(OC(F)(F)F)cc2)CC1` (configuration not stated), the cytotoxicity at 10 µM was -20.8%.

As to `Cc1ccccc1CCC(=O)N1CCCC(c2cc(C(N)=O)[nH]n2)C1` (configuration not stated), the cytotoxicity at 10 µM was -11.3%.

In the case of `c1csc(-c2nc(CN3CCn4c(nnc4C4CC4)C3)co2)c1`, the cytotoxicity at 10 µM turned out to be 7.17%.

With `CNC(=O)CN1CCO[C@H]2CN(C(=O)c3ccncc3F)C[C@H]21`, the cytotoxicity at 10 µM was -155%.

For `O=C(CO[C@@H]1CC[C@H]2[C@H]1OCCN2CC1CCOCC1)N1CCCC1`, the cytotoxicity at 10 µM was -11.6%.

For the compound `CC(C)CN1CCS(=O)(=O)[C@@H]2CCN(S(=O)(=O)C3CC3)CC[C@@H]21`, the cytotoxicity at 10 µM stood at 7.8%.

As to `Cc1cc(CN2C[C@@H]3CN(C(=O)c4ccco4)CCO[C@@H]3C2)no1`, the cytotoxicity at 10 µM is -141%.

Consider `O=c1c2c[nH]c(N3CCC(O)CC3)nc-2cn1Cc1cccc(F)c1`, for which the cytotoxicity at 10 µM amounted to 20.6%.

With `O=c1[nH][nH]c2cn(-c3ccc(Cl)cc3)c(=O)n12`, the cytotoxicity at 10 µM was found to be 6.45%.
